Assay: Measurement of phenolics in plasma
Type: in vivo
Conditions: 2 months old male mice fed diet containing 25% dried plum for 4 weeks
Outline: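 Male C57Bl/6 mice, 2 months old, fed control AIN-93G or diet with 25% test material for 4 weeks (n=8/group). At euthanasia, blood was drawn into lithium-heparin tubes and spun at 6500 rpm for 10 min at 4°C. Plasma was acidified 4:1 with 1% ascorbic acid in saline, purged with nitrogen and stored at −80°C. Quercetin glycosides and caffeic and gallic acid derivatives were profiled by LC/TOF-MS.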
In the case of `COc1ccc(CCC(=O)O)cc1O[C@@H]1O[C@H](C(=O)O)[C@@H](O)[C@H](O)[C@H]1O` [Dihydroisoferulic acid 3-O-glucuronide], the “plasma concentration, CMin” value is reported as 420 nM and the “plasma concentration, Caverage” value is reported as 1390 ± 310 nM.
For `COc1ccc(/C=C/C(=O)O)cc1O[C@@H]1O[C@H](C(=O)O)[C@@H](O)[C@H](O)[C@H]1O` [Isoferulic acid 3-O-glucuronide], the “plasma concentration, CMin” value was 20 nM and the “plasma concentration, Caverage” value was 800 ± 210 nM.
In the case of `COc1cc(CCC(=O)O)ccc1O[C@@H]1O[C@H](C(=O)O)[C@@H](O)[C@H](O)[C@H]1O` [Dihydroferulic acid 4-O-glucuronide], the “plasma concentration, CMin” value is reported as 3270 nM and the “plasma concentration, Caverage” value is reported as 4990 ± 440 nM.
For `COc1cc(/C=C/C(=O)O)ccc1O[C@@H]1O[C@H](C(=O)O)[C@@H](O)[C@H](O)[C@H]1O` [Ferulic acid 4-O-glucuronide], the “plasma concentration, CMin” value was 1100 nM and the “plasma concentration, Caverage” value was 3060 ± 450 nM.
